According to ChEMBL document CHEMBL3627671, “Novel derivatives of nitro-substituted salicylic acids: Synthesis, antimicrobial activity and cytotoxicity” (Bioorg Med Chem, 2015):
Converted amounts (≈) assume the structure as drawn.

How the values were obtained:
Assay type in all cases: functional
[1] = tested on: Aspergillus fumigatus; experiment: Antifungal activity against Aspergillus fumigatus 231 after 48 hrs by microdilution broth method; conditions: Aspergillus fumigatus, 231, 48 h
Summary of the method: (§1)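 CLSI M27-A3 broth microdilution in RPMI 1640 with glutamine, buffered to pH 7.0 with MOPS; DMSO diluent. Yeast inoculum 5 × 10^3 ± 0.2 CFU/mL. Moulds grown on Sabouraud agar 3–10 days before spore harvest, final inoculum 0.5-5 × 10^4 CFU/mL, checked in a Bürker chamber. Incubated dark, humid, 35 °C, read at 24 and 48 h visually and at 540 nm. MIC taken as ≥80% (yeasts) or ≥50% (filamentous) growth reduction versus control.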

[2] = tested on: Lichtheimia corymbifera; experiment: Antifungal activity against Absidia corymbifera 272 after 48 hrs by microdilution broth method; conditions: Lichtheimia corymbifera, 272, 48 h; summary of the method: as §1
[3] = tested on: Nakaseomyces glabratus; experiment: Antifungal activity against Candida glabrata 20/I after 24 hrs by microdilution broth method; summary of the method: as §1
[4] = tested on: Mycobacterium tuberculosis; experiment: Antimycobacterial activity against Mycobacterium tuberculosis H37Rv 331/88 after 14 days; conditions: H37Rv 331/88, 336 h
[5] = tested on: Mycobacterium kansasii; experiment: Antimycobacterial activity against Mycobacterium kansasii 235/80 after 21 days; conditions: 235/80, 504 h
Summary of the method: (§2)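 Šula's semisynthetic medium micromethod at 37 °C, read after 7, 14 and 21 days. The 1.0 McFarland suspension was diluted 10^-4. MIC determined. 6509/96 is a clinical isolate.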

[6] = tested on: Aspergillus fumigatus; experiment: Antifungal activity against Aspergillus fumigatus 231 after 24 hrs by microdilution broth method; conditions: Aspergillus fumigatus, 231, 24 h; summary of the method: as §1
[7] = tested on: Candida tropicalis; experiment: Antifungal activity against Candida tropicalis 156 after 24 hrs by microdilution broth method; conditions: Candida tropicalis, 156, 24 h; summary of the method: as §1
[8] = tested on: Pichia kudriavzevii; experiment: Antifungal activity against Candida krusei E28 after 48 hrs by microdilution broth method; conditions: E28, 48 h; summary of the method: as §1
[9] = tested on: Mycobacterium kansasii; experiment: Antimycobacterial activity against Mycobacterium kansasii 235/80 after 14 days; conditions: 235/80, 336 h; summary of the method: as §2
[10] = tested on: Candida tropicalis; experiment: Antifungal activity against Candida tropicalis 156 after 48 hrs by microdilution broth method; conditions: Candida tropicalis, 156, 48 h; summary of the method: as §1
[11] = tested on: Staphylococcus aureus; experiment: Antibacterial activity against Staphylococcus aureus CCM 4516/08 after 48 hrs by microdilution broth method; conditions: CCM 4516/08, 48 h
[12] = tested on: Klebsiella pneumoniae; experiment: Antibacterial activity against ESBL-positive Klebsiella pneumoniae J 14368/08 after 48 hrs by microdilution broth method; conditions: J 14368/08, 48 h
Summary of the method: (§3)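 Mueller-Hinton broth microdilution (modified M07-A07), pH 7.4 (±0.2). Compounds dissolved in DMSO, tested at final 500 to 0.49 µmol/L. Inoculum in sterile water matched to 0.5 McFarland. Incubated in the dark, humid atmosphere, 35 °C, read at 24 and 48 h visually and at 540 nm. MIC taken as ≥95% growth reduction (IC95) versus control.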

[13] = tested on: Staphylococcus aureus; experiment: Antibacterial activity against methicillin-resistant Staphylococcus aureus H 5996/08 after 24 hrs by microdilution broth method; conditions: H 5996/08, 24 h
[14] = tested on: Candida albicans; experiment: Antifungal activity against Candida albicans ATCC 44859 after 24 hrs by microdilution broth method; conditions: ATCC 44859, 24 h; summary of the method: as §1
[15] = tested on: Klebsiella pneumoniae; experiment: Antibacterial activity against Klebsiella pneumoniae D 11750/08 after 48 hrs by microdilution broth method; conditions: D 11750/08, 48 h; summary of the method: as §3
[16] = tested on: Enterococcus sp.; experiment: Antibacterial activity against Enterococcus sp. J 14365/08 after 24 hrs by microdilution broth method; conditions: J 14365/08, 24 h; summary of the method: as §3
[17] = tested on: Staphylococcus epidermidis; experiment: Antibacterial activity against Staphylococcus epidermidis H 6966/08 after 48 hrs by microdilution broth method; conditions: H 6966/08, 48 h; summary of the method: as §3
[18] = tested on: Pseudomonas aeruginosa; experiment: Antibacterial activity against Pseudomonas aeruginosa CCM 1961 after 24 hrs by microdilution broth method; conditions: CCM 1961, 24 h; summary of the method: as §3
[19] = tested on: Mycobacterium kansasii; experiment: Antimycobacterial activity against Mycobacterium kansasii 6509/96 after 7 days; conditions: 6509/96, 168 h; summary of the method: as §2
[20] = tested on: Trichosporon asahii; experiment: Antifungal activity against Trichosporon asahii 1188 after 48 hrs by microdilution broth method; conditions: Trichosporon asahii, 1188, 48 h; summary of the method: as §1
[21] = tested on: Mycobacterium kansasii; experiment: Antimycobacterial activity against Mycobacterium kansasii 235/80 after 7 days; conditions: 235/80, 168 h; summary of the method: as §2
[22] = tested on: Klebsiella pneumoniae; experiment: Antibacterial activity against ESBL-positive Klebsiella pneumoniae J 14368/08 after 24 hrs by microdilution broth method; conditions: J 14368/08, 24 h; summary of the method: as §3
[23] = tested on: Staphylococcus aureus; experiment: Antibacterial activity against methicillin-resistant Staphylococcus aureus H 5996/08 after 48 hrs by microdilution broth method; conditions: H 5996/08, 48 h
[24] = tested on: Lichtheimia corymbifera; experiment: Antifungal activity against Absidia corymbifera 272 after 24 hrs by microdilution broth method; conditions: Lichtheimia corymbifera, 272, 24 h; summary of the method: as §1
[25] = tested on: Staphylococcus aureus; experiment: Antibacterial activity against Staphylococcus aureus CCM 4516/08 after 24 hrs by microdilution broth method; conditions: CCM 4516/08, 24 h
[26] = tested on: Mycobacterium tuberculosis; experiment: Antimycobacterial activity against Mycobacterium tuberculosis H37Rv 331/88 after 21 days; conditions: H37Rv 331/88, 504 h
[27] = tested on: Pseudomonas aeruginosa; experiment: Antibacterial activity against Pseudomonas aeruginosa CCM 1961 after 48 hrs by microdilution broth method; conditions: CCM 1961, 48 h; summary of the method: as §3
[28] = tested on: Trichophyton mentagrophytes; experiment: Antifungal activity against Trichophyton mentagrophytes 445 after 24 hrs by microdilution broth method; conditions: Trichophyton mentagrophytes, 445, 24 h
[29] = tested on: Klebsiella pneumoniae; experiment: Antibacterial activity against Klebsiella pneumoniae D 11750/08 after 24 hrs by microdilution broth method; conditions: D 11750/08, 24 h; summary of the method: as §3
[30] = tested on: Mycobacterium kansasii; experiment: Antimycobacterial activity against Mycobacterium kansasii 6509/96 after 14 days; conditions: 6509/96, 336 h; summary of the method: as §2
[31] = tested on: Enterococcus sp.; experiment: Antibacterial activity against Enterococcus sp. J 14365/08 after 48 hrs by microdilution broth method; conditions: J 14365/08, 48 h; summary of the method: as §3
[32] = tested on: Trichosporon asahii; experiment: Antifungal activity against Trichosporon asahii 1188 after 24 hrs by microdilution broth method; conditions: Trichosporon asahii, 1188, 24 h; summary of the method: as §1
[33] = tested on: Mycobacterium avium; experiment: Antimycobacterial activity against Mycobacterium avium 330/80 after 14 days; conditions: 330/80, 336 h
[34] = tested on: Mycobacterium avium; experiment: Antimycobacterial activity against Mycobacterium avium 330/80 after 21 days; conditions: 330/80, 504 h
[35] = tested on: Escherichia coli; experiment: Antibacterial activity against Escherichia coli CCM4517 after 24 hrs by microdilution broth method; conditions: CCM4517, 24 h; summary of the method: as §3
[36] = tested on: Candida albicans; experiment: Antifungal activity against Candida albicans ATCC 44859 after 48 hrs by microdilution broth method; conditions: ATCC 44859, 48 h; summary of the method: as §1
[37] = tested on: Trichophyton mentagrophytes; experiment: Antifungal activity against Trichophyton mentagrophytes 445 after 48 hrs by microdilution broth method; conditions: Trichophyton mentagrophytes, 445, 48 h
[38] = tested on: Staphylococcus epidermidis; experiment: Antibacterial activity against Staphylococcus epidermidis H 6966/08 after 24 hrs by microdilution broth method; conditions: H 6966/08, 24 h; summary of the method: as §3
[39] = tested on: Escherichia coli; experiment: Antibacterial activity against Escherichia coli CCM4517 after 48 hrs by microdilution broth method; conditions: CCM4517, 48 h; summary of the method: as §3
[40] = tested on: Pichia kudriavzevii; experiment: Antifungal activity against Candida krusei E28 after 24 hrs by microdilution broth method; conditions: E28, 24 h; summary of the method: as §1
[41] = tested on: Nakaseomyces glabratus; experiment: Antifungal activity against Candida glabrata 20/I after 48 hrs by microdilution broth method; summary of the method: as §1
[42] = tested on: Mycobacterium kansasii; experiment: Antimycobacterial activity against Mycobacterium kansasii 6509/96 after 21 days; conditions: 6509/96, 504 h; summary of the method: as §2

SMILES: O=C(Nc1ccc([N+](=O)[O-])cc1)c1cc([N+](=O)[O-])ccc1O
- MIC [1]: > 500 µM
- MIC [2]: > 500 µM
- MIC [3]: > 500 µM
- MIC [4]: 62.5 µM (≈ 19 µg/mL)
- MIC [5]: 125 µM (≈ 37.9 µg/mL)
- MIC [6]: > 500 µM
- MIC [7]: > 500 µM
- MIC [8]: > 500 µM
- MIC [9]: 62.5 µM (≈ 19 µg/mL)
- MIC [10]: > 500 µM
- MIC [11]: 250 µM (≈ 75.8 µg/mL)
- MIC [12]: > 500 µM
- MIC [13]: 250 µM (≈ 75.8 µg/mL)
- MIC [14]: > 500 µM
- MIC [15]: > 500 µM
- MIC [16]: > 500 µM
- MIC [17]: 500 µM (≈ 152 µg/mL)
- MIC [18]: > 500 µM
- MIC [19]: 62.5 µM (≈ 19 µg/mL)
- MIC [20]: > 500 µM
- MIC [21]: 16 µM (≈ 4.85 µg/mL)
- MIC [22]: > 500 µM
- MIC [23]: 250 µM (≈ 75.8 µg/mL)
- MIC [24]: > 500 µM
- MIC [25]: 250 µM (≈ 75.8 µg/mL)
- MIC [26]: 125 µM (≈ 37.9 µg/mL)
- MIC [27]: > 500 µM
- MIC [28]: > 500 µM
- MIC [29]: > 500 µM
- MIC [30]: 125 µM (≈ 37.9 µg/mL)
- MIC [31]: > 500 µM
- MIC [32]: > 500 µM
- MIC [33]: 250 µM (≈ 75.8 µg/mL)
- MIC [34]: 250 µM (≈ 75.8 µg/mL)
- MIC [35]: > 500 µM
- MIC [36]: > 500 µM
- MIC [37]: > 500 µM
- MIC [38]: 500 µM (≈ 152 µg/mL)
- MIC [39]: > 500 µM
- MIC [40]: > 500 µM
- MIC [41]: > 500 µM
- MIC [42]: 125 µM (≈ 37.9 µg/mL)

SMILES: O=C(Nc1cccc(Br)c1)c1cc([N+](=O)[O-])ccc1O
- MIC [1]: 500 µM (≈ 169 µg/mL)
- MIC [2]: 500 µM (≈ 169 µg/mL)
- MIC [3]: > 500 µM
- MIC [4]: 16 µM (≈ 5.39 µg/mL)
- MIC [5]: 62.5 µM (≈ 21.1 µg/mL)
- MIC [6]: 500 µM (≈ 169 µg/mL)
- MIC [7]: > 500 µM
- MIC [8]: > 500 µM
- MIC [9]: 62.5 µM (≈ 21.1 µg/mL)
- MIC [10]: > 500 µM
- MIC [11]: 62.5 µM (≈ 21.1 µg/mL)
- MIC [12]: > 500 µM
- MIC [13]: 31.2 µM (≈ 10.5 µg/mL)
- MIC [14]: > 500 µM
- MIC [15]: > 500 µM
- MIC [16]: 500 µM (≈ 169 µg/mL)
- MIC [17]: 250 µM (≈ 84.3 µg/mL)
- MIC [18]: > 500 µM
- MIC [19]: 32 µM (≈ 10.8 µg/mL)
- MIC [20]: 500 µM (≈ 169 µg/mL)
- MIC [21]: 32 µM (≈ 10.8 µg/mL)
- MIC [22]: > 500 µM
- MIC [23]: 62.5 µM (≈ 21.1 µg/mL)
- MIC [24]: 500 µM (≈ 169 µg/mL)
- MIC [25]: 31.2 µM (≈ 10.5 µg/mL)
- MIC [26]: 16 µM (≈ 5.39 µg/mL)
- MIC [27]: > 500 µM
- MIC [28]: 250 µM (≈ 84.3 µg/mL)
- MIC [29]: > 500 µM
- MIC [30]: 62.5 µM (≈ 21.1 µg/mL)
- MIC [31]: > 500 µM
- MIC [32]: 500 µM (≈ 169 µg/mL)
- MIC [33]: 125 µM (≈ 42.1 µg/mL)
- MIC [34]: 250 µM (≈ 84.3 µg/mL)
- MIC [35]: > 500 µM
- MIC [36]: > 500 µM
- MIC [37]: 250 µM (≈ 84.3 µg/mL)
- MIC [38]: 31.2 µM (≈ 10.5 µg/mL)
- MIC [39]: > 500 µM
- MIC [40]: 500 µM (≈ 169 µg/mL)
- MIC [41]: > 500 µM
- MIC [42]: 62.5 µM (≈ 21.1 µg/mL)
